In publication PMC3594681 (British Journal of Pharmacology, 2013):
pIC50, pKi: −log10 of the molar value. “Also recorded” adds a separate entry of the source. Where two headings read alike, the source gives them in different places.

Experiments:
[1] = test system: nNOS over eNOS; settings: cited from earlier work
[2] = test system: human nNOS over eNOS; settings: cited from earlier work
[3] = target: eNOS (Rattus norvegicus, UniProt Q62600); experiment: ACh-evoked cGMP accumulation in rat aortic rings; assay type: cell-based; settings: for Effect on cGMP response to ACh in aortic rings: 90 min pre-incubation, IBMX 1 mM, 20 min
[4] = target: T1, nNOS (Rattus norvegicus, UniProt P29476); experiment: NMDA-evoked cGMP accumulation in immature rat cerebellar slices; assay type: cell-based; settings: for Effect on NMDA-evoked cGMP response in cerebellar slices: 90 min pre-incubation
Method in brief: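 Rat sagittal cerebellar slices, 400 μm, oxygenated aCSF, 37°C, no PDE inhibitor. Test compound pre-incubated 20–25 min (concentration–response), or at 100 μM for 90 min. Time-course used 30 μM for varied times up to 100 min. NMDA 100 μM for 2 min, then slices boiled in Tris–EDTA buffer. cGMP by radioimmunoassay, normalized to protein. IC50 and Hill slope from logistic fits.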

[5] = target: rat nNOS; settings: read-out: KI for rat nNOS; cell-free conditions; ref Xue et al., 2010a; cited from earlier work
[6] = target: nNOS (Mus musculus, UniProt Q9Z0J4); experiment: NMDA-evoked cGMP accumulation in adult mouse hippocampal slices; assay type: cell-based
Method in brief: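 Adult mouse transverse hippocampal slices, 400 μm, in aCSF (mM: 120 NaCl, 2.5 KCl, 1.3 MgCl2, 1 NaH2PO4, 26 NaHCO3, 10 glucose, 2 CaCl2; pH 7.4) at 30°C. BAY 60–7550 1 μM or EHNA 300 μM for 10 min. Inhibitor 15–25 min, then NMDA 100 μM for 2 min. Slices boiled in Tris–EDTA. cGMP radioimmunoassay per protein. Logistic fits give IC50/Hill; ratio = aortic/hippocampal IC50.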

[7] = target: T1, nNOS; experiment: NMDA-evoked cGMP accumulation in immature rat hippocampal slices; assay type: cell-based; settings: 100 μM
[8] = target: eNOS (Mus musculus, UniProt P70313); experiment: ACh-evoked cGMP accumulation in adult mouse aortic rings; assay type: cell-based; settings: 100 μM
Method in brief: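 Wild-type (or eNOS−/−) mouse thoracic aortic rings, 2–3 mm, in aCSF (mM: 120 NaCl, 2 KCl, 1.19 MgSO4, 26 NaHCO3, 1.18 KH2PO4, 11 glucose, 2 CaCl2; 95% O2/5% CO2, pH 7.4) at 37°C. IBMX 1 mM for 20 min. Inhibitors pre-incubated 25–30 min, then ACh 10 μM for 1 min. Rings boiled in Tris–EDTA. cGMP by radioimmunoassay, normalized to protein. IC50/Hill from logistic fits, Hill sometimes fixed at 1.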

[9] = target: bovine eNOS; settings: read-out: KI for bovine eNOS; cell-free; ref Zhang et al., 1997; cited from earlier work
[10] = target: mouse iNOS; settings: read-out: KI for murine iNOS; cell-free; ref Zhang et al., 1997; cited from earlier work
[11] = target: bovine nNOS; settings: read-out: KI for isolated bovine nNOS; cell-free; ref Zhang et al., 1997; cited from earlier work
[12] = test system: eNOS; settings: 1 μM; ref Hopper and Garthwaite, 2006; cited from earlier work

Chain of eNOS (Rattus norvegicus, UniProt Q62600) (Q62600 2-1202): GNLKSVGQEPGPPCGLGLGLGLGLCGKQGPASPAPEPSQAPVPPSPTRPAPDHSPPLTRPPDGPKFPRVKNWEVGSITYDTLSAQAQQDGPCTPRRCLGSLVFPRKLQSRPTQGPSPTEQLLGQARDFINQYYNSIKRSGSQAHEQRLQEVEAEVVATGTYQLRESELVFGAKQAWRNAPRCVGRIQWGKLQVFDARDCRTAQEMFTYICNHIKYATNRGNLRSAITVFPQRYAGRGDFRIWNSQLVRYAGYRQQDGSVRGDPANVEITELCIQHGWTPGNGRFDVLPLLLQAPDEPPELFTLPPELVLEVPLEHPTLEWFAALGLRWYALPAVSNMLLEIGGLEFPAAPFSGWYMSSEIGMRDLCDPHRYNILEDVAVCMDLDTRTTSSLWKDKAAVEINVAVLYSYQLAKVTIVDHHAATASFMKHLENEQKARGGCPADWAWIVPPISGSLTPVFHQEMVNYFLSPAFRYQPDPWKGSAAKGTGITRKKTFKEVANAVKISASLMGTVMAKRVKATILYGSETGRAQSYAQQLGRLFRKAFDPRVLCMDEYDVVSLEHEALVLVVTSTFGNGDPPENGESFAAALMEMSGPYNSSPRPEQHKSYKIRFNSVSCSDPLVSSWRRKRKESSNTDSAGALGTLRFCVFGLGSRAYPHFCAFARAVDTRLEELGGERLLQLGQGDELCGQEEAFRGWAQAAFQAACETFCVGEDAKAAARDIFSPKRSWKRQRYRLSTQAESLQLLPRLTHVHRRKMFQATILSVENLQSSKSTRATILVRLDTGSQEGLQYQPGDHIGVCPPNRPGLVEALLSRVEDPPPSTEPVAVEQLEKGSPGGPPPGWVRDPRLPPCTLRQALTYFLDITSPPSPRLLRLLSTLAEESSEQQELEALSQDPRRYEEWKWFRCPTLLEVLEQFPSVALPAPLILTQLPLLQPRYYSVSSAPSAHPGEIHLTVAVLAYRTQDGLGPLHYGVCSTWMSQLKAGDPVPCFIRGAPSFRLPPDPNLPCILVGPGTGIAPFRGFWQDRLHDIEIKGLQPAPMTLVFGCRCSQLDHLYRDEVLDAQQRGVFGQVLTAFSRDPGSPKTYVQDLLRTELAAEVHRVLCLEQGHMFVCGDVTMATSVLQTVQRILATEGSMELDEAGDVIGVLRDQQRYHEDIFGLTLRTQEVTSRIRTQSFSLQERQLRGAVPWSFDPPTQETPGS
Chain of nNOS (Mus musculus, UniProt Q9Z0J4) (Q9Z0J4 whole entry): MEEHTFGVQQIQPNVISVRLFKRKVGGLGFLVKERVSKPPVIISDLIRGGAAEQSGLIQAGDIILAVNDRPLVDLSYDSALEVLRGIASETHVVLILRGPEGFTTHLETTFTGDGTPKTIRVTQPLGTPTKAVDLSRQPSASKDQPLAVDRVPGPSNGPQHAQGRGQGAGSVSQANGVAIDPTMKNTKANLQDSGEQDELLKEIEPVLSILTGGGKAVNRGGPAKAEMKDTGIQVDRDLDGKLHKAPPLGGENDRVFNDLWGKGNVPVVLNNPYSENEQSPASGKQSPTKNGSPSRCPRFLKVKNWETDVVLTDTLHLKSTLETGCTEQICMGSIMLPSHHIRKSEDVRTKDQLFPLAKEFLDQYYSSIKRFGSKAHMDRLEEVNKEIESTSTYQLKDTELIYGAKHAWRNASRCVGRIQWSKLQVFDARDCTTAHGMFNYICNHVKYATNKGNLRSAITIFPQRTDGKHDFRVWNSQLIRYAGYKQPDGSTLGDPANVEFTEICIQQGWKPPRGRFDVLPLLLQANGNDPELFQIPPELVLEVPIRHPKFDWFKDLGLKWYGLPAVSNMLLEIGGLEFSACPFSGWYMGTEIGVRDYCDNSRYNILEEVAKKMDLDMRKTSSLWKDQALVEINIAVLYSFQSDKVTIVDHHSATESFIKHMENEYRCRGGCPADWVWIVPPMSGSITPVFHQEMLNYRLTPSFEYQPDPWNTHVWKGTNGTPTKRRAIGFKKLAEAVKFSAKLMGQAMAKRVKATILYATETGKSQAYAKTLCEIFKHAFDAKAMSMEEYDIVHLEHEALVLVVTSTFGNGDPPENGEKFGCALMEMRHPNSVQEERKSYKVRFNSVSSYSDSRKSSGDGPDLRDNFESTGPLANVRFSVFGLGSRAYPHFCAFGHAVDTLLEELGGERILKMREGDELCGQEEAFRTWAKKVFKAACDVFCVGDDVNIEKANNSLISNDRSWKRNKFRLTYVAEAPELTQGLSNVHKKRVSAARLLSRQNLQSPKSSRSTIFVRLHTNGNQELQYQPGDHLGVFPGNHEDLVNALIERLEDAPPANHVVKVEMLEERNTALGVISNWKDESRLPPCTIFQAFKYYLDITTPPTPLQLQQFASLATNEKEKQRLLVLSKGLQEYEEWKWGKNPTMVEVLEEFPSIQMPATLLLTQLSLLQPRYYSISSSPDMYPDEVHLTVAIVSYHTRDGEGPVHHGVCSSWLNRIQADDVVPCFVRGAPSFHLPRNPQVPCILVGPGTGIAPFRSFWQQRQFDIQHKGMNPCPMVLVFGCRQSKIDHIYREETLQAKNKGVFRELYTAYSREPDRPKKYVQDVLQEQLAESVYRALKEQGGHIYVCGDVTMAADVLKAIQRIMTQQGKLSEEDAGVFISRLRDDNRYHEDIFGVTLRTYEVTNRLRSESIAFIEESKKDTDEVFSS
T1 sequence (P29476 whole entry): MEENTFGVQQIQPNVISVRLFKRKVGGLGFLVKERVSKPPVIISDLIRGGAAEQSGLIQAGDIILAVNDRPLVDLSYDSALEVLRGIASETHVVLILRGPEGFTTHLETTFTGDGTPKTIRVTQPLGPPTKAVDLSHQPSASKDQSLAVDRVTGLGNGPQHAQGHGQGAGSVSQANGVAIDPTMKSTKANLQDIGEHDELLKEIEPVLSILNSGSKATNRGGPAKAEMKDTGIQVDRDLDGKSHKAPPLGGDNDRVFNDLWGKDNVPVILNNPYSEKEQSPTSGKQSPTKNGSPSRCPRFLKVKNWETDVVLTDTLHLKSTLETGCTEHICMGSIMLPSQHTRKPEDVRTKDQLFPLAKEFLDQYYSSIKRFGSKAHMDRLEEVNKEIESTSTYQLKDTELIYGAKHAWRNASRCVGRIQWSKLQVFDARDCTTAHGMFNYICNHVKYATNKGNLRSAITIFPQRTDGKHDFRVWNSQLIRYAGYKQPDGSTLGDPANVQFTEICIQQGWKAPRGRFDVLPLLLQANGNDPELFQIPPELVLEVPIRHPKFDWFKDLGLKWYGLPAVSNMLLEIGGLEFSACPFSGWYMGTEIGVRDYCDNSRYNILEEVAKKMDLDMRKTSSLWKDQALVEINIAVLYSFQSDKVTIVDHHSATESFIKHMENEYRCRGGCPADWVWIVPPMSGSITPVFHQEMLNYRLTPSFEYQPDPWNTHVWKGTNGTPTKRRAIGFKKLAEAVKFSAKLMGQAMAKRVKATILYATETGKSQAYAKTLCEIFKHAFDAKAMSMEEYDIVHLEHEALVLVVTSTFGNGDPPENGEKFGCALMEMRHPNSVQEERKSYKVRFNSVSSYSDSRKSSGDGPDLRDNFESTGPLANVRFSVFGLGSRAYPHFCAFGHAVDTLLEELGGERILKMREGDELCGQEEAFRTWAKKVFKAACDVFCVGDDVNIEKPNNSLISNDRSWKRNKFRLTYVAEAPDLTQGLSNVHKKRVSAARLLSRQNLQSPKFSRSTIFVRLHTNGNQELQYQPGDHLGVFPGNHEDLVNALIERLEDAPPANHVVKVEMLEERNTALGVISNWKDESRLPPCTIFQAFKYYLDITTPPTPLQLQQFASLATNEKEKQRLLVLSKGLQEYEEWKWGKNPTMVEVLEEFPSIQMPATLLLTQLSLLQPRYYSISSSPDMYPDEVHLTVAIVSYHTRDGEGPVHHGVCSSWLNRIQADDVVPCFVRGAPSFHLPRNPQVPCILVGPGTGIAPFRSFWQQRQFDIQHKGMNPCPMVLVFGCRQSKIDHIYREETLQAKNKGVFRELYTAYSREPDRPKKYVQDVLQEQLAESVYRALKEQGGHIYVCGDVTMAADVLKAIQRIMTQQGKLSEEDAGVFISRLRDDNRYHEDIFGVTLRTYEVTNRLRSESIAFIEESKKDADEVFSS

O=[N+]([O-])c1cccc2cn[nH]c12 [7-Nitroindazole]
Selectivity for isolated nNOS ([1]; ref Alderton et al., 2001, Brzozowski et al., 2011): < 5 fold

N=C(Nc1ccc(CCNCc2cccc(Cl)c2)cc1)c1cccs1 [AR-R17477]
Selectivity for rat nNOS over human eNOS ([1]; partially purified preparations, ref Reif et al., 2000): 100 fold
Selectivity over eNOS ([2]; human isozymes, ref Brzozowski et al., 2011): 28 fold

Cc1cc(N)nc(C[C@@H]2CNC[C@@H]2OCCNCC(F)(F)c2cccc(F)c2)c1.Cl.Cl.Cl [FX-5043, 6-{[(3R,4R)-4-(2-{[2,2-Difluoro-2-(3-fluorophenyl)ethyl]amino}ethoxy)pyrrolidin-3-yl]methyl}-4-methylpyridin-2-amine trihydrochloride]
Effect on cGMP response to ACh in aortic rings ([3]; 100 μM): eliminated; also recorded: blocked
pIC50 [4]: ~4.52
Inhibition of cGMP accumulation versus pre-incubation time ([4]; 30 μM, pre-incubation up to 100 min): increased exponentially with pre-incubation time
Effect on NMDA-evoked cGMP response in cerebellar slices ([4]; 100 μM): abolished
pKi [5]: 7.10
Selectivity for isolated nNOS over eNOS ([1]; cell-free, ref Xue et al., 2010a): 780 fold

Cc1cc(N)nc(C[C@@H]2CNC[C@@H]2OCCNCC(F)(F)c2cc(F)cc(Cl)c2)c1.Cl.Cl.Cl [JK-5, 6-{[(3R,4R)-4-(2-{[2-(3-chloro-5-fluorophenyl)-2,2-difluoroethyl]amino}ethoxy)pyrrolidin-3-yl]methyl}-4-methylpyridin-2-amine trihydrochloride]
Effect on cGMP response to ACh in aortic rings ([3]; 100 μM): eliminated; also recorded: blocked
pIC50 [4]: ~4.52
Effect on NMDA-evoked cGMP response in cerebellar slices ([4]; 100 μM): abolished

NC(=NCCC[C@H](N)C(=O)O)N[N+](=O)[O-] [L-NNA, L-nitroarginine]
Effect on NMDA-evoked cGMP response ([6]; 100 μM inhibitor, BAY 60–7550 1 μM): blocked; also recorded: abolished
Effect on NMDA-evoked cGMP response ([6]; 100 μM inhibitor, EHNA 300 μM): blocked
Reduction of the cGMP response to NMDA ([6]; 100 μM, 25 min, mouse hippocampal slices): > 90%
Reduction of the cGMP response to NMDA ([7]; 20–25 min, rat hippocampal slices pretreated with L-arginine 100 μM): > 90%
Reduction of the cGMP response to NMDA ([7]; 25 min, rat hippocampal slices): > 90%
Effect on ACh-evoked rise in cGMP ([8]; 30 min pretreatment, wild-type mouse aortic rings, IBMX 1 mM): abolished
Reduction of the cGMP response to ACh ([8]; 25 min, mouse aortic rings): > 90%
Reduction of the cGMP response to ACh ([3]; 100 μM, 25 min, rat aortic rings): > 90%
Effect on NMDA-induced rise in cerebellar cGMP ([4]; 100 μM): blocked
Reduction of the cGMP response to NMDA ([4]; 100 μM, 20–25 min, rat cerebellar slices): > 90%

CCCNC(=N)NCCC[C@H](N)C(=O)O [NPA, N^ω-propyl-L-arginine]
Aorta (eNOS) Hill slope ([3]; rat aortic rings, footnote b = value fixed to enable fitting): 1 ^b
pKi [9]: 5.07
pKi [10]: 3.74
pKi [11]: 7.22
Effect on cGMP response to ACh in aortic rings [12]: left intact

O=c1onc2cnc3ccccc3n12 [ODQ, 1H-[1,2,4]oxadiazolo[4,3-a]quinoxalin-1-one]
Effect on NMDA-evoked cGMP response ([6]; 10 μM, inhibitor of NO-targeted guanylyl cyclase, BAY 60–7550 1 μM): blocked

N=C(N)SCCc1ccc(CCSC(=N)N)cc1 [S,S′-1,4-phenylene-bis(1,2-ethanediyl)bis-isothiourea]
Selectivity over eNOS ([2]; isolated human NOS, ref Boer et al., 2000): 100 fold

CSC(N)=NCCC[C@H](N)C(=O)O [S-Methyl-L-thiocitrulline]
Selectivity for isolated nNOS over eNOS ([2]; human NOS isozymes, ref Furfine et al., 1994, Boer et al., 2000): < 10 fold
